Among the data in ChEMBL document CHEMBL3272245, “Potent reversible anticholinesterase agents. Bis- and mono-N-substituted benzoquinolinium halides” (J Med Chem, 1977) are Ki values, retold here.

In assay [1] the target is T1, Butyrylcholinesterase (Equus caballus, UniProt Q9N1N9). The assay can be described thus: Reversible mixed-type inhibition of horse serum butyrylcholinesterase using acetylcholine bromide as substrate by Lineweaver-Burk plot analysis.
For assay [2], the target named is T2, Acetylcholinesterase (Electrophorus electricus, UniProt O42275). The assay can be described thus: Reversible mixed-type inhibition of electric eel acetylcholinesterase using acetylcholine bromide as substrate by Lineweaver-Burk plot analysis.
Assay [3] has as its target T1, Butyrylcholinesterase. Kind of assay: Reversible mixed-type inhibition of horse serum butyrylcholinesterase using acetylcholine bromide as substrate assessed as free enzyme-inhibitor complex by Lineweaver-Burk plot analysis.
In assay [4] the target is T2, Acetylcholinesterase. The assay can be described thus: Reversible mixed-type inhibition of electric eel acetylcholinesterase using acetylcholine bromide as substrate assessed as free enzyme-inhibitor complex by Lineweaver-Burk plot analysis.
In assay [5] the target is T2, Acetylcholinesterase. Kind of assay: Reversible competitive inhibition of electric eel acetylcholinesterase using acetylcholine bromide as substrate assessed as free enzyme-inhibitor complex by Lineweaver-Burk plot analysis.
For assay [6], the target named is T1, Butyrylcholinesterase. The assay can be described thus: Reversible competitive inhibition of horse serum butyrylcholinesterase using acetylcholine bromide as substrate assessed as free enzyme-inhibitor complex by Lineweaver-Burk plot analysis.
Assay [7] addresses T1, Butyrylcholinesterase. Kind of assay: Mixed-type inhibition of horse serum butyrylcholinesterase using acetylcholine bromide as substrate assessed as free enzyme-inhibitor complex by Lineweaver-Burk plot analysis.
Assay [8] concerns the target T2, Acetylcholinesterase. Kind of assay: Mixed-type inhibition of electric eel acetylcholinesterase using acetylcholine bromide as substrate assessed as free enzyme-inhibitor complex by Lineweaver-Burk plot analysis.
The target of assay [9] is T1, Butyrylcholinesterase. Kind of assay: Mixed-type inhibition of horse serum butyrylcholinesterase using acetylcholine bromide as substrate by Lineweaver-Burk plot analysis.
In assay [10] the target is T2, Acetylcholinesterase. Kind of assay: Mixed-type inhibition of electric eel acetylcholinesterase using acetylcholine bromide as substrate by Lineweaver-Burk plot analysis.
In assay [11] the target is T2, Acetylcholinesterase. Kind of assay: Mixed-type inhibition of electric eel acetylcholinesterase using acetylcholine bromide as substrate assessed as […] by Lineweaver-Burk plot analysis. The gist of the method:
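Electric eel electric-organ acetylcholinesterase (0.1 unit per 10 mL reaction) added to five inhibitor concentrations each mixed with acetylcholine bromide, e.g. 0.1, 0.15, 0.25, 0.4, 0.8 mM final. Initial hydrolysis rates over 4 min at 25 °C by pH-stat titration. Lineweaver-Burk analysis; Km from inhibitor-free runs.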

T2 sequence (O42275 whole entry): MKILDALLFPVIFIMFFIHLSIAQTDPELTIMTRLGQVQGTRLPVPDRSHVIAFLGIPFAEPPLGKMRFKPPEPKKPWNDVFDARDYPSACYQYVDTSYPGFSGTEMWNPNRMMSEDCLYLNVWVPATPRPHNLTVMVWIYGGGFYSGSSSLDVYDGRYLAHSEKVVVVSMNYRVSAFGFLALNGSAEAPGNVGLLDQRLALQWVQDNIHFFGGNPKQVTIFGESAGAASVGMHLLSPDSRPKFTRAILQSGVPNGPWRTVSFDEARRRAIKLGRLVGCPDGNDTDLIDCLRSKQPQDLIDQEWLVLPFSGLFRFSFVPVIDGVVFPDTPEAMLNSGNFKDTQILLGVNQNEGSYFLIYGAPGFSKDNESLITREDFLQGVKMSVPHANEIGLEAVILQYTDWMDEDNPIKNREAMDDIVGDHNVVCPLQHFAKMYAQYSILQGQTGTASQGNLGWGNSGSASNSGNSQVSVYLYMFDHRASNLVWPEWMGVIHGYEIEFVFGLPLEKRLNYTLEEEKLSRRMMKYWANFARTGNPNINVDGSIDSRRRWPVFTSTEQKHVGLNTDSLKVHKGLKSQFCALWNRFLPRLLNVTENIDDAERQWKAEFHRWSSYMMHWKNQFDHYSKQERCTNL
T1 sequence (Q9N1N9 whole entry): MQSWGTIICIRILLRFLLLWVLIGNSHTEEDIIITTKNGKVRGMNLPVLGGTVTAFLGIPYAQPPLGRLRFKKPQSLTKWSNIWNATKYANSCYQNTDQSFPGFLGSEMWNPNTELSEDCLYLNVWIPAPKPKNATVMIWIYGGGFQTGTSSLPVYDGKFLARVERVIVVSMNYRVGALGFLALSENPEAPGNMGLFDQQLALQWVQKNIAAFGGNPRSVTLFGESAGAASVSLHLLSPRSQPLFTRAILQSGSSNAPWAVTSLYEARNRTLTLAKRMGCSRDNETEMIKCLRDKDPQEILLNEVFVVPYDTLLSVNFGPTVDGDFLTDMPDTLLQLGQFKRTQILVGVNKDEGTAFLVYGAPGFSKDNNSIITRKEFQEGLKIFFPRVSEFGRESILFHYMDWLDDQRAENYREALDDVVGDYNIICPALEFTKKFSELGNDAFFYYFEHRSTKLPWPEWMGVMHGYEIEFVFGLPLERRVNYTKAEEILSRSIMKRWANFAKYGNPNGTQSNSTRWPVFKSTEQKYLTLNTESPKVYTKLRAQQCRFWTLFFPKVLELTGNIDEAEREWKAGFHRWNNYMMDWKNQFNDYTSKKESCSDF

`c1ccc(C[n+]2cccc3c4ccccc4ccc32)cc1`: the inhibition constant Ki (as a rule, the dissociation constant of the complex between target and ligand, obtained from inhibition or displacement) was found to be 5.6 µM at Butyrylcholinesterase [1], 37.4 µM on Acetylcholinesterase [2], 0.86 µM on Butyrylcholinesterase [3] and 9.3 µM at Acetylcholinesterase [4].

As for `c1ccc2c(c1)ccc1c2ccc[n+]1CCCCCC[n+]1cccc2c3ccccc3ccc21`, the Ki on Butyrylcholinesterase [1] was 1.5 µM; at Acetylcholinesterase [2] it was 0.072 µM; at Butyrylcholinesterase [3], 0.36 µM; on Acetylcholinesterase [4], 0.01 µM.

With `c1ccc(CC[n+]2cccc3c4ccccc4ccc32)cc1`, the Ki at Butyrylcholinesterase [1] was determined as 4.9 µM; on Acetylcholinesterase [2], 18.5 µM; at Butyrylcholinesterase [3] it was 0.92 µM; at Acetylcholinesterase [4], 1.8 µM.

`c1ccc2c(c1)c[n+](CCCCCC[n+]1cc3ccccc3c3ccccc31)c1ccccc21`: the Ki on Butyrylcholinesterase [1] turned out to be 0.091 µM; at Acetylcholinesterase [2], 0.0066 µM; on Butyrylcholinesterase [3], 0.027 µM; on Acetylcholinesterase [4] it was 0.0066 µM.

As for `CC(=O)OCC[n+]1ccccc1`, the Ki on Acetylcholinesterase [5] came out at 0.021 µM; on Butyrylcholinesterase [6], 0.011 µM; on Butyrylcholinesterase [3], 120 µM; on Butyrylcholinesterase [7] it was 120 µM; on Acetylcholinesterase [4], 320 µM; on Acetylcholinesterase [8] it was 320 µM.

As to `C[n+]1cc2ccccc2c2ccccc21`, the Ki on Butyrylcholinesterase [1] amounted to 6.4 µM; on Acetylcholinesterase [2] it was 25.5 µM; at Butyrylcholinesterase [3], 1.1 µM; on Acetylcholinesterase [4], 5.6 µM.

On to `CCC[n+]1cc2ccccc2c2ccccc21`, for which the inhibitory constant (Ki) at Butyrylcholinesterase [1] came to 7.5 µM; on Acetylcholinesterase [2], 13.6 µM; at Butyrylcholinesterase [3], 1.3 µM; on Acetylcholinesterase [4], 3.2 µM.

Turning to `c1ccc(CC[n+]2cc3ccccc3c3ccccc32)cc1`, the Ki is 0.31 µM on Butyrylcholinesterase [1], 0.78 µM at Acetylcholinesterase [2], 0.054 µM at Butyrylcholinesterase [3] and 0.28 µM at Acetylcholinesterase [4].

With `C[N+](C)(CCCCCC[N+](C)(C)Cc1ccc(-c2ccccc2)cc1)Cc1ccc(-c2ccccc2)cc1`, the Ki turned out to be 7.9 µM on Butyrylcholinesterase [9], 1.5 µM at Butyrylcholinesterase [7], 120 µM on Acetylcholinesterase [10] and 39 µM on Acetylcholinesterase [8].

Regarding `CC(=O)OCC[n+]1cccc2c3ccccc3ccc21`, the Ki was 0.95 µM on Acetylcholinesterase [5] and 0.82 µM on Butyrylcholinesterase [6].

Take `CCCCCC[n+]1cc2ccccc2c2ccccc21`: the Ki on Butyrylcholinesterase [1] turned out to be 0.9 µM; on Acetylcholinesterase [2], 1.8 µM; at Butyrylcholinesterase [3], 0.12 µM; at Acetylcholinesterase [4] it was 0.53 µM.

For the compound `c1ccc2c(c1)cc1ccccc1[n+]2CCCCCC[n+]1c2ccccc2cc2ccccc21`, the Ki came out at 0.024 µM at Butyrylcholinesterase [1], 0.0021 µM at Acetylcholinesterase [2], 0.0073 µM at Butyrylcholinesterase [3] and 0.0021 µM at Acetylcholinesterase [4].

`O=C(O)C[n+]1cc2ccccc2c2ccccc21`: the Ki is 86 µM at Butyrylcholinesterase [1], 72.4 µM on Acetylcholinesterase [2], 41 µM on Butyrylcholinesterase [3] and 12 µM on Acetylcholinesterase [4].

As to `C[n+]1cccc2ccc3ccccc3c21`, the Ki at Butyrylcholinesterase [1] was determined as 230 µM; on Acetylcholinesterase [2], 140 µM; at Butyrylcholinesterase [3], 32 µM; on Acetylcholinesterase [4], 18 µM.

Regarding `OCC[n+]1cc2ccccc2c2ccccc21`, the inhibition constant (Ki) on Butyrylcholinesterase [1] is 98.4 µM; at Acetylcholinesterase [2] it was 45 µM; at Butyrylcholinesterase [3], 37 µM; on Acetylcholinesterase [4], 31 µM.

`C[n+]1c2ccccc2cc2ccccc21`: the Ki at Butyrylcholinesterase [1] stood at 1.7 µM; at Acetylcholinesterase [2], 2.8 µM; on Butyrylcholinesterase [3] it was 0.24 µM; on Acetylcholinesterase [4] it was 0.5 µM.

Consider `OCC[n+]1cccc2c3ccccc3ccc21`, for which the Ki at Butyrylcholinesterase [1] is 210 µM; at Acetylcholinesterase [2], 160 µM; at Butyrylcholinesterase [3], 79 µM; on Acetylcholinesterase [4] it was 83 µM.

In the case of `c1ccc2c(c1)c[n+](Cc1ccc(C[n+]3cc4ccccc4c4ccccc43)cc1)c1ccccc21`, the Ki is 0.23 µM at Butyrylcholinesterase [1], 0.71 µM at Acetylcholinesterase [2], 0.057 µM at Butyrylcholinesterase [3] and 0.18 µM on Acetylcholinesterase [4].

Take `c1ccc(C[n+]2cc3ccccc3c3ccccc32)cc1`: the Ki at Butyrylcholinesterase [1] turned out to be 0.26 µM; on Acetylcholinesterase [2], 0.95 µM; at Butyrylcholinesterase [3], 0.061 µM; on Acetylcholinesterase [4], 0.25 µM.

For the compound `C[n+]1cccc2c3ccccc3ccc21`, the inhibition constant Ki turned out to be 34 µM at Butyrylcholinesterase [1], 25.4 µM on Acetylcholinesterase [2], 5.4 µM on Butyrylcholinesterase [3] and 8.9 µM at Acetylcholinesterase [4].

Consider `OCC[n+]1cccc2ccc3ccccc3c21`, for which the inhibition constant (Ki) turned out to be 410 µM on Butyrylcholinesterase [1], 360 µM on Acetylcholinesterase [2], 110 µM at Butyrylcholinesterase [3] and 150 µM at Acetylcholinesterase [4].

`c1cc[n+](CCCCCC[n+]2ccccc2)cc1`: the values for the Ki at Acetylcholinesterase [11], at Butyrylcholinesterase [9] and on Butyrylcholinesterase [7] were 16000 µM, 620 µM and 120 µM, respectively.

On to `CC(C)[n+]1cc2ccccc2c2ccccc21`, for which the Ki on Butyrylcholinesterase [1] stood at 4.8 µM; on Acetylcholinesterase [2], 97 µM; at Butyrylcholinesterase [3], 1.5 µM; at Acetylcholinesterase [4] it was 22 µM.

Take `CC(=O)OCC[n+]1c2ccccc2cc2ccccc21`: the Ki at Acetylcholinesterase [5] turned out to be 0.021 µM; on Butyrylcholinesterase [6], 0.011 µM.

For `C[N+](C)(CCCCCC[N+](C)(C)C1c2ccccc2-c2ccccc21)C1c2ccccc2-c2ccccc21` [HEXAFLUORENIUM BROMIDE], the Ki on Butyrylcholinesterase [1] worked out at 0.89 µM; at Acetylcholinesterase [2], 1.3 µM; at Butyrylcholinesterase [3], 0.34 µM; at Acetylcholinesterase [4], 1.3 µM.

For the compound `CC(=O)OCC[n+]1cc2ccccc2c2ccccc21`, the Ki at Acetylcholinesterase [5] came out at 0.38 µM; on Butyrylcholinesterase [6] it was 0.12 µM.

As for `OCC[n+]1c2ccccc2cc2ccccc21`, the Ki on Butyrylcholinesterase [1] is 7.2 µM; on Acetylcholinesterase [2], 9.6 µM; on Butyrylcholinesterase [3], 1.3 µM; at Acetylcholinesterase [4], 2.9 µM.
